Experimental data from ChEMBL document CHEMBL3616464, “One-pot synthesis of podophyllotoxin-thiourea congeners by employing NH₂SO₃H/NaI: Anticancer activity, DNA topoisomerase-II inhibition, and apoptosis inducing agents” (Bioorg Med Chem Lett, 2015).
The source made the active and inactive calls. No cut-off for these calls is given here.

Experiments:
A549 = assay: Cytotoxicity against human A549 cells after 48 hrs by MTT assay; assay type: functional, cell-based; conditions: A549, 48 h
DU-145 [1] = assay: Cytotoxicity against human DU145 cells after 48 hrs by MTT assay; assay type: functional, cell-based; conditions: DU-145, 48 h
[2] = Cytotoxicity against human RWPE1 cells after 48 hrs by MTT assay; assay type: cell-based; conditions: RWPE-1, 48 h
LNCaP = assay: Cytotoxicity against human LNCAP cells after 48 hrs by MTT assay; assay type: functional, cell-based
[3] = Cytotoxicity against human HGC cells after 48 hrs by MTT assay; assay type: functional, cell-based
MDA-MB-231 = assay: Cytotoxicity against human MDA-MB-231 cells after 48 hrs by MTT assay; assay type: functional, cell-based; conditions: MDA-MB-231, 48 h
[4] = Therapeutic index, ratio of IC50 for human RWPE1 cells to IC50 for human DU145 cells; assay type: cell-based; conditions: RWPE1 cells versus DU145 cells, read-out: Ratio IC50
In short: (§1)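 Selectivity expressed as the fold by which the IC50 in normal prostate epithelial RWPE-1 cells exceeds the IC50 in the prostate cancer line (DU-145 or LNCaP).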

[5] = molecular target: DNA topoisomerase 2-alpha (Homo sapiens) (UniProt P11388); assay: Inhibition of topoisomerase-2 (unknown origin) using kDNA assessed as increase of catenated kDNA level at 100 uM after 10 mins using ethidium bromide staining by agarose gel electrophoresis
Sequence of DNA topoisomerase 2-alpha (Homo sapiens) (P11388 whole entry): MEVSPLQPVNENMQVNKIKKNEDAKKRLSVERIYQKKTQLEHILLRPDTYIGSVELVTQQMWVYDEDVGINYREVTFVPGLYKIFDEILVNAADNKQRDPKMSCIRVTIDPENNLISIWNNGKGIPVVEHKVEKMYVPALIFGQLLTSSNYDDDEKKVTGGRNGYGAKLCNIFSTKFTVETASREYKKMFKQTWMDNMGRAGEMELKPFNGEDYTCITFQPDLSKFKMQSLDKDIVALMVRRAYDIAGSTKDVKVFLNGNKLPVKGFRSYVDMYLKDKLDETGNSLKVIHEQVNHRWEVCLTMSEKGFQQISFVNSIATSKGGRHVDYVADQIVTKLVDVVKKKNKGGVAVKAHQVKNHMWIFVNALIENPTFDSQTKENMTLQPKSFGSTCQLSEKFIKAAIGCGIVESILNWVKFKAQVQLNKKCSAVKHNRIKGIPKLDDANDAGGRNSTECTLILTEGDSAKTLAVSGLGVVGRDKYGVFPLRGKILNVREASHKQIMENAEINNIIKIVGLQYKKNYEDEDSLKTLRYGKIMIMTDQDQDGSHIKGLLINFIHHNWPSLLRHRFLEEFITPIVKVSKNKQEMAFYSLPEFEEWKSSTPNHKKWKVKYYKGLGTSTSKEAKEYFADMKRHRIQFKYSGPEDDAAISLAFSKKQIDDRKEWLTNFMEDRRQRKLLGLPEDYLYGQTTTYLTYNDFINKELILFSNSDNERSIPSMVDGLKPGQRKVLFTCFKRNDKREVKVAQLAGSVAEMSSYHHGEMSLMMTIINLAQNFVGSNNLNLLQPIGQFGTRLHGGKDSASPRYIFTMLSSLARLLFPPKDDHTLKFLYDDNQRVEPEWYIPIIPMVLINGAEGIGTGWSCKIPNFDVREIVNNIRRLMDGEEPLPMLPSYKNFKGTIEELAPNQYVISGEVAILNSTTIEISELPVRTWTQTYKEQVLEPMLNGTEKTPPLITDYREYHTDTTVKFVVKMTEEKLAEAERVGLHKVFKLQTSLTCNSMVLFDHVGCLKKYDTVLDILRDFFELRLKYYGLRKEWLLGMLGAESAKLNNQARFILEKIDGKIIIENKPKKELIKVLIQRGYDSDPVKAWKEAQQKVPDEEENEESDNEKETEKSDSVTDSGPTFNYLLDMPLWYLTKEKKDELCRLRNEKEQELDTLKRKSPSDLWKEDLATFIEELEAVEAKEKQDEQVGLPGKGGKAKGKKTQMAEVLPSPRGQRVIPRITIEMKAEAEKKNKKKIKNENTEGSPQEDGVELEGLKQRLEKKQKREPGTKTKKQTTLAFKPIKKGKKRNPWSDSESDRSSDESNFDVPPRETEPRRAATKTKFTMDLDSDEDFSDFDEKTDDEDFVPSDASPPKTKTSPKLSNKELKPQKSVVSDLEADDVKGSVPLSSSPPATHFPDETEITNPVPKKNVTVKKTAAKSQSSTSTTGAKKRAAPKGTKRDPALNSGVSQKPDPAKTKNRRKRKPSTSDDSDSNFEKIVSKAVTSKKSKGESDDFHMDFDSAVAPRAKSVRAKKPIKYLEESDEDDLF
In short: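 Drug-screening kit decatenation assay: catenated DNA incubated with topoisomerase II (5 units) and test agent, with etoposide as reference. Products were resolved by gel and visualised. Inhibition was judged by catenated DNA remaining in the wells, compared with nicked circular, relaxed circular or linear DNA forms.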

[6] = Therapeutic index, ratio of IC50 for human RWPE1 cells to IC50 for human LNCAP cells; assay type: cell-based; conditions: RWPE1 cells versus LNCAP cells, read-out: Ratio IC50; in short: as §1
DU-145 [7] = assay: Induction of apoptosis in human DU145 cells assessed as chromatin condensation at 125 to 500 nM after 48 hrs by phase-contrast microscopic analysis; assay type: functional, cell-based
In short: (§2)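 DU-145 cells treated with 125, 250 or 500 nM for 48 h. Morphology (chromatin condensation, nuclear fragmentation, membrane blebbing, apoptotic bodies) examined under phase-contrast light microscope and compared with untreated control.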

DU-145 [8] = assay: Induction of apoptosis in human DU145 cells assessed as nuclear fragmentation at 125 to 500 nM after 48 hrs by phase-contrast microscopic analysis; assay type: functional, cell-based; in short: as §2
DU-145 [9] = assay: Induction of apoptosis in human DU145 cells assessed as cell membrane blebbing at 125 to 500 nM after 48 hrs by phase-contrast microscopic analysis; assay type: functional, cell-based; in short: as §2
DU-145 [10] = assay: Induction of apoptosis in human DU145 cells assessed as formation of apoptotic bodies at 125 to 500 nM after 48 hrs by phase-contrast microscopic analysis; assay type: functional, cell-based; in short: as §2
DU-145 [11] = assay: Induction of apoptosis in human DU145 cells assessed as late apoptotic cells at 500 nM after 48 hrs by phase-contrast microscopic analysis; assay type: functional, cell-based; in short: as §2
DU-145 [12] = assay: Induction of apoptosis in human DU145 cells assessed as reduction of cell population at 500 nM after 48 hrs by phase-contrast microscopic analysis; assay type: functional, cell-based; in short: as §2
DU-145 [13] = assay: Induction of apoptosis in human DU145 cells assessed as chromatin condensation at 125 nM after 48 hrs using acridine orange and ethidium bromide staining by fluorescence microscopic analysis; assay type: functional, cell-based
In short: (§3)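 DU-145 cells treated with 125, 250 or 500 nM for 48 h, then stained with acridine orange/ethidium bromide. Nuclear and chromatin morphology scored by fluorescence microscopy. Live cells appear green and late apoptotic nuclei red with EB. Untreated cells serve as control.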

DU-145 [14] = assay: Induction of apoptosis in human DU145 cells assessed as horseshoe-shaped cells at 125 nM after 48 hrs using acridine orange and ethidium bromide staining by fluorescence microscopic analysis; assay type: functional, cell-based; in short: as §3
DU-145 [15] = assay: Induction of apoptosis in human DU145 cells assessed as cell membrane blebbing at 125 nM after 48 hrs using acridine orange and ethidium bromide staining by fluorescence microscopic analysis; assay type: functional, cell-based; in short: as §3
DU-145 [16] = assay: Induction of apoptosis in human DU145 cells assessed as destructive fragmentation of nuclei at 250 nM after 48 hrs using acridine orange and ethidium bromide staining by fluorescence microscopic analysis; assay type: functional, cell-based; in short: as §3
DU-145 [17] = assay: Induction of apoptosis in human DU145 cells assessed as irregular distribution of chromatin at 250 nM after 48 hrs using acridine orange and ethidium bromide staining by fluorescence microscopic analysis; assay type: functional, cell-based; in short: as §3
DU-145 [18] = assay: Induction of apoptosis in human DU145 cells assessed as late apoptotic cells at 500 nM after 48 hrs using acridine orange and ethidium bromide staining by fluorescence microscopic analysis; assay type: functional, cell-based; in short: as §3
DU-145 [19] = assay: Induction of apoptosis in human DU145 cells assessed as condensed chromatin at 500 nM after 48 hrs using acridine orange and ethidium bromide staining by fluorescence microscopic analysis; assay type: functional, cell-based; in short: as §3
DU-145 [20] = assay: Cell cycle arrest in human DU145 cells assessed as accumulation at G0/G1 phase at 125 nM after 48 hrs by propidium iodide staining (reference value: 43.5%); assay type: functional
DU-145 [21] = assay: Cell cycle arrest in human DU145 cells assessed as accumulation at S phase at 125 nM after 48 hrs by propidium iodide staining (reference value: 9.1%); assay type: functional
DU-145 [22] = assay: Cell cycle arrest in human DU145 cells assessed as accumulation at G2/M phase at 125 nM after 48 hrs by propidium iodide staining (reference value: 22.5%); assay type: functional
DU-145 [23] = assay: Cell cycle arrest in human DU145 cells assessed as accumulation at G0/G1 phase at 250 nM after 48 hrs by propidium iodide staining (reference value: 43.5%); assay type: functional
DU-145 [24] = assay: Cell cycle arrest in human DU145 cells assessed as accumulation at S phase at 250 nM after 48 hrs by propidium iodide staining (reference value: 9.1%); assay type: functional
DU-145 [25] = assay: Cell cycle arrest in human DU145 cells assessed as accumulation at G2/M phase at 250 nM after 48 hrs by propidium iodide staining (reference value: 22.5%); assay type: functional
DU-145 [26] = assay: Cell cycle arrest in human DU145 cells assessed as accumulation at G0/G1 phase at 500 nM after 48 hrs by propidium iodide staining (reference value: 43.5%); assay type: functional
DU-145 [27] = assay: Cell cycle arrest in human DU145 cells assessed as accumulation at S phase at 500 nM after 48 hrs by propidium iodide staining (reference value: 9.1%); assay type: functional
DU-145 [28] = assay: Cell cycle arrest in human DU145 cells assessed as accumulation at G2/M phase at 500 nM after 48 hrs by propidium iodide staining (reference value: 22.5%); assay type: functional
DU-145 [29] = assay: Induction of apoptosis in human DU145 cells assessed as dead cells at 125 nM after 48 hrs using Annexin-V and propidium iodide staining (reference value: 3.28%); assay type: functional
DU-145 [30] = assay: Induction of apoptosis in human DU145 cells assessed as live cells at 125 nM after 48 hrs using Annexin-V and propidium iodide staining (reference value: 86%); assay type: functional
DU-145 [31] = assay: Induction of apoptosis in human DU145 cells assessed as late apoptotic cells at 125 nM after 48 hrs using Annexin-V and propidium iodide staining (reference value: 9.32%); assay type: functional
DU-145 [32] = assay: Induction of apoptosis in human DU145 cells assessed as early apoptotic cells at 125 nM after 48 hrs using Annexin-V and propidium iodide staining (reference value: 1.40%); assay type: functional
DU-145 [33] = assay: Induction of apoptosis in human DU145 cells assessed as dead cells at 250 nM after 48 hrs using Annexin-V and propidium iodide staining (reference value: 3.28%); assay type: functional
DU-145 [34] = assay: Induction of apoptosis in human DU145 cells assessed as live cells at 250 nM after 48 hrs using Annexin-V and propidium iodide staining (reference value: 86%); assay type: functional
DU-145 [35] = assay: Induction of apoptosis in human DU145 cells assessed as late apoptotic cells at 250 nM after 48 hrs using Annexin-V and propidium iodide staining (reference value: 9.32%); assay type: functional
DU-145 [36] = assay: Induction of apoptosis in human DU145 cells assessed as early apoptotic cells at 250 nM after 48 hrs using Annexin-V and propidium iodide staining (reference value: 1.40%); assay type: functional
DU-145 [37] = assay: Induction of apoptosis in human DU145 cells assessed as dead cells at 500 nM after 48 hrs using Annexin-V and propidium iodide staining (reference value: 3.28%); assay type: functional
DU-145 [38] = assay: Induction of apoptosis in human DU145 cells assessed as live cells at 500 nM after 48 hrs using Annexin-V and propidium iodide staining (reference value: 86%); assay type: functional
DU-145 [39] = assay: Induction of apoptosis in human DU145 cells assessed as late apoptotic cells at 500 nM after 48 hrs using Annexin-V and propidium iodide staining (reference value: 9.32%); assay type: functional
DU-145 [40] = assay: Induction of apoptosis in human DU145 cells assessed as early apoptotic cells at 500 nM after 48 hrs using Annexin-V and propidium iodide staining (reference value: 1.40%); assay type: functional
[41] = molecular target: DNA topoisomerase 2-alpha (Homo sapiens) (UniProt P11388); assay: Inhibition of topoisomerase-2 (unknown origin) using kDNA assessed as increase of catenated kDNA level at 50 to 100 uM after 10 mins using ethidium bromide staining by agarose gel electrophoresis
In short: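 Topoisomerase II drug screening kit, with catenated DNA incubated with topoisomerase II (5 units) and test agent at 50 or 100 µM. Etoposide at 100 µM serves as standard. Products resolved on gel: catenated DNA is retained in the wells, and nicked/relaxed circular and linear forms are distinguished.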

COc1cc([C@@H]2c3cc4c(cc3[C@@H](O[C@@H]3O[C@@H]5CO[C@@H](C)O[C@H]5[C@H](O)[C@H]3O)[C@H]3COC(=O)[C@H]23)OCO4)cc(OC)c1O [ETOPOSIDE]
IC50 (A549): 38.5 µM
IC50 (DU-145 [1]): 5.21 µM
IC50 [2]: 27.6 µM
IC50 (LNCaP): 50.3 µM
IC50 [3]: 10.9 µM
IC50 (MDA-MB-231): 49.4 µM
selectivity ratio [4]: 5.3
inhibition [5]: Active

COc1ccc(NC(=S)N[C@@H]2c3cc4c(cc3[C@@H](c3cc(OC)c(OC)c(OC)c3)[C@H]3C(=O)OC[C@@H]32)OCO4)cc1
IC50 (A549): 37.6 µM
IC50 (DU-145 [1]): 0.5 µM
IC50 [2]: 40.9 µM
IC50 (LNCaP): 17.6 µM
IC50 [3]: 3.85 µM
IC50 (MDA-MB-231): 18 µM
selectivity ratio [4]: 81.7
selectivity ratio [6]: 2.3
Activity (DU-145 [7]): Active
Activity (DU-145 [8]): Active
Activity (DU-145 [9]): Active
Activity (DU-145 [10]): Active
Activity (DU-145 [11]): Active
Activity (DU-145 [12]): Active
Activity (DU-145 [13]): Active
Activity (DU-145 [14]): Active
Activity (DU-145 [15]): Active
Activity (DU-145 [16]): Active
Activity (DU-145 [17]): Active
Activity (DU-145 [18]): Active
Activity (DU-145 [19]): Active
Activity (DU-145 [20]): 33.5%
Activity (DU-145 [21]): 19.5%
Activity (DU-145 [22]): 27.9%
Activity (DU-145 [23]): 28.4%
Activity (DU-145 [24]): 30.8%
Activity (DU-145 [25]): 26.3%
Activity (DU-145 [26]): 27.8%
Activity (DU-145 [27]): 14.8%
Activity (DU-145 [28]): 41.7%
Activity (DU-145 [29]): 3.38%
Activity (DU-145 [30]): 74.57%
Activity (DU-145 [31]): 16.75%
Activity (DU-145 [32]): 5.31%
Activity (DU-145 [33]): 2.3%
Activity (DU-145 [34]): 59.8%
Activity (DU-145 [35]): 22.55%
Activity (DU-145 [36]): 15.35%
Activity (DU-145 [37]): 1.07%
Activity (DU-145 [38]): 27.87%
Activity (DU-145 [39]): 26.68%
Activity (DU-145 [40]): 44.38%
inhibition [41]: Active

COc1ccc(NC(=S)N[C@@H]2c3cc4c(cc3[C@@H](c3cc(OC)c(OC)c(OC)c3)[C@H]3C(=O)OC[C@@H]32)OCO4)c([N+](=O)[O-])c1
IC50 (A549): 35.1 µM
IC50 (DU-145 [1]): 12.2 µM
IC50 [2]: 78.4 µM
IC50 (LNCaP): 25.6 µM
IC50 [3]: 33.4 µM
IC50 (MDA-MB-231): 39.8 µM
selectivity ratio [4]: 6.4
selectivity ratio [6]: 3.1

CCOC(=O)c1ccc(NC(=S)N[C@@H]2c3cc4c(cc3[C@@H](c3cc(OC)c(OC)c(OC)c3)[C@H]3C(=O)OC[C@@H]32)OCO4)cc1
IC50 (A549): > 100 µM
IC50 (DU-145 [1]): 2.37 µM
IC50 [2]: 64 µM
IC50 (LNCaP): 5.49 µM
IC50 [3]: 45.4 µM
IC50 (MDA-MB-231): > 100 µM
selectivity ratio [4]: 27
selectivity ratio [6]: 11.6

COc1cc([C@@H]2c3cc4c(cc3[C@@H](NC(=S)Nc3ccc(C(F)(F)F)cc3)[C@H]3COC(=O)[C@H]23)OCO4)cc(OC)c1OC
IC50 (A549): 14.8 µM
IC50 (DU-145 [1]): 1.96 µM
IC50 [2]: 16.9 µM
IC50 (LNCaP): 3.56 µM
IC50 [3]: 56.8 µM
IC50 (MDA-MB-231): 7.58 µM
selectivity ratio [4]: 8.6
selectivity ratio [6]: 4.7
inhibition [5]: Active
